GASC1 inh – inhibitors of human demethylase GASC-1 KDM4C. Q9H3R0. GST-KDM4C 2-372, H3K9me3 peptide, LANCE TR-FRET. inhibition, % at 12.5 µM. actives 0.15% (n = 96,000). AID 720574;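 active means mean replicate inhibition above about 25%, with at least 55% of replicates also reaching it, limit read from the data, passing the limit was not always enough; inconclusive means only one of those two conditions met; inactive means neither condition met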
Target sequence (Q9H3R0 2-372 limits assumed): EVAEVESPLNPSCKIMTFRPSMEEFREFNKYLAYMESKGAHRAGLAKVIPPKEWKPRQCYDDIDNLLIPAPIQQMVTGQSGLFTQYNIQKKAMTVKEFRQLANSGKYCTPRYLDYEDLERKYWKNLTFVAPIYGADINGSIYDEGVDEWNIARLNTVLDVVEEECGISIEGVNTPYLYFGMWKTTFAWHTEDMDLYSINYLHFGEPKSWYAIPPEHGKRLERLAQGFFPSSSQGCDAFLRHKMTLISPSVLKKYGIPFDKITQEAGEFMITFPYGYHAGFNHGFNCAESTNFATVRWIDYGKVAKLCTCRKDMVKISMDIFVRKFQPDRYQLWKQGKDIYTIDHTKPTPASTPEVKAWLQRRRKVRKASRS
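reagent = H3K9me3 peptide substrate, Fe(II), 2-oxoglutarate | system = GST-tagged GASC-1 (JMJD2C) catalytic fragment, aa 2-372 | amount = enzyme final amount 10 nM | read-out = Fall in 671/618 emission ratio as inhibition | medium = HEPES buffer, pH 7.5, plus ascorbate | schedule = 30 min reaction, 60 min detection, RT | measured by = LANCE TR-FRET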
T cruzi growth-1 – blocks T. cruzi growth in NIH3T3 culture; inhibition, % at 8.34 µM; actives 5.9% (n = 77,000); T. cruzi beta-gal in NIH3T3, GalScreen luminescence, 90 h;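 active means mean inhibition above about 93%, with at least 55% of replicates each passing it, limit read from the data, passing the limit was not always enough; inconclusive means only one of those two conditions holds; inactive means neither condition holds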
IDH1 R132H inh – inhibitors of human IDH1 R132H | actives 0.18% (n = 70,000) | IDH1 R132H reductase, diaphorase/resazurin fluorescence, 60 min | O75874 | inhibition, % at 10 µM; in the data active means inhibition above about 34%; inconclusive means no clear call, values can overlap the other calls; inactive means below about 11%;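 further: 0% = DMSO and 100% = no enzyme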
Pf Dd2 growth – P. falciparum Dd2 growth inhibition. SYBR Green, 72 h; active compounds read low. activity change, % at 10 µM. actives 2.3% (n = 94,000). AID 1159554; in the data active means activity change below about -80%; inconclusive means no clear call, values can overlap the other calls
T cruzi growth-2 – inhibitors of T. cruzi proliferation; shares compounds with T cruzi growth-1; T. cruzi beta-gal in NIH3T3, GalScreen luminescence, 90 h; inhibition, % at 8.35 µM; actives 72% (n = 5,600); AID 651739;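 active means mean replicate inhibition above about 95% and at least 55% of replicates individually reaching it, limit read from the data; inconclusive means only one of the two criteria is met; inactive means neither criterion is met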
T cruzi growth-3 – blocks T. cruzi growth in NIH3T3 host cells; shares compounds with T cruzi growth-1; T. cruzi beta-gal in NIH3T3, GalScreen luminescence, 90 h; inhibition, % at 2.09 µM; actives 21% (n = 5,600);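 active means mean inhibition above about 95%, with at least 55% of replicates also reaching it, limit read from the data; inconclusive means meets just one of the two conditions; inactive means meets neither condition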;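 further: plate controls were neutral control median for no effect and positive control median for full effect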
3T3 cytotox – NIH/3T3 (mouse) viability loss | shares compounds with T cruzi growth-1 | actives 14% (n = 5,600) | cytotoxicity (signal decrease), % at 8.35 µM | NIH/3T3 viability, CellTiter-Glo ATP luminescence, 90 h | AID 651742;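 active means mean signal decrease across replicates above about 35% based on untreated-well scatter, with enough replicates individually passing, limit read from the data; inconclusive means no rule stated though some were filed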;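 further: 0% = median of neutral control wells and 100% = median of positive control wells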
3T3 cytotox 2 – kills mouse NIH/3T3 fibroblasts. NIH/3T3 viability, CellTiter-Glo ATP luminescence, 90 h. shares compounds with T cruzi growth-1. inhibition, % at 24.9 µM. actives 56% (n = 5,600);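 active means mean loss of cell viability signal at or above a set limit, and enough replicates individually reaching it; inconclusive means meets only the mean limit or only the replicate share; inactive means meets neither condition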;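 further: 0% = median of neutral control wells and 100% = median of positive control wells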
Numbers without * were called inactive; ? = inconclusive; . = no result shown. Most compounds without a hit are left out; they make up all but 5.8% or so of the library.

SMILES	GASC1 inh	T cruzi growth-1	IDH1 R132H inh	Pf Dd2 growth	T cruzi growth-2	T cruzi growth-3	3T3 cytotox	3T3 cytotox 2
COc1ccc(S(=O)(=O)Nc2ccc3c(c2)C(=O)N([C@H](C)CO)C[C@H](C)[C@H](CN(C)Cc2ccc4c(c2)OCO4)OCCCC[C@H](C)O3)cc1	1	?	.	-73	103*	?	6	105*
C[C@H]1CCCCO[C@@H](CN(C)C(=O)Nc2ccc(C(F)(F)F)cc2)[C@@H](C)CN([C@@H](C)CO)C(=O)c2cc(NC(=O)Cc3ccccc3)ccc2O1	-1	?	.	-63	107*	111*	11	24*
COc1ccc(C#Cc2ccc([C@@H]3[C@H](CO)N4CCCCN(S(=O)(=O)c5ccccc5)C[C@@H]34)cc2)cc1	-1	102	.	-67	.	.	.	.
C[C@H]1CCCCO[C@H](CN(C)C(=O)CCC(F)(F)F)[C@@H](C)CN([C@@H](C)CO)C(=O)c2cc(NS(=O)(=O)c3ccc(Cl)cc3)ccc2O1	-1	75	.	-45	.	.	.	.
O=C(COc1ccc2ccccc2c1Br)Nc1ccccc1C(=O)NC1CCCCC1	.	.	0	.	.	.	.	.
O=C(C[C@H]1CC[C@@H]2[C@H](COC[C@@H](O)CN2C(=O)Nc2ccc(Cl)c(Cl)c2)O1)NCc1ccncc1	-3	111*	.	4	69	1	-1	10
C/C(=C/COc1c(OC2OC(CO)C(O)C(O)C2O)ccc2ccc(=O)oc12)CO (stereo not given)	.	.	0	.	.	.	.	.
C[C@H](CO)N1C[C@H](C)[C@@H](CN(C)Cc2ccc3c(c2)OCO3)Oc2c(NC(=O)c3ccncc3)cccc2C1=O	10	99*	-1	3	104*	89	-1	35*
C[C@H](CO)N1C[C@H](C)[C@H](CN(C)C(=O)Nc2ccc3c(c2)OCO3)OCCCC[C@H](C)Oc2ccc(NC(=O)Nc3ccc(F)cc3)cc2C1=O	1	104*	.	-11	108*	89	7	7
N#C[C@@H]1[C@H](c2ccccc2-c2ccccc2F)[C@H](CO)N1C(=O)C1CC1	0	.	.	-74	.	.	.	.
CN(C)CC#Cc1ccc([C@H]2[C@H](CO)N3CCCCN(C(=O)CN(C)C)C[C@@H]23)cc1	3	?	.	-89*	76	16	15	25
C[C@@H]1CN([C@H](C)CO)C(=O)c2cc(NC(=O)Nc3ccc(F)cc3)ccc2O[C@@H]1CN(C)Cc1ccc(Oc2ccccc2)cc1	1	?	0	-14	96*	30	34	106*
COc1ccc(N(CC(=O)Nc2ccccc2-c2ccccc2)S(C)(=O)=O)cc1	.	.	0	.	.	.	.	.
CCCNC(=O)CSc1nc2nc(C)c(Cc3cccc(C)c3)c(C)n2n1	.	.	0	.	.	.	.	.
C/C=C/c1ccc2c(c1)O[C@H](CN(C)C(=O)Nc1cccc(F)c1)[C@@H](C)CN([C@H](C)CO)S2(=O)=O	-2	80	-2	-11	.	.	.	.
O=C(Cn1cnc2ccccc2c1=O)Nc1cc(Cl)c(Cl)cc1Cl	.	.	0	.	.	.	.	.
CC(C)C(=O)Nc1sc2c(c1C(=O)Nc1cccnc1)CCCC2	.	.	2	.	.	.	.	.
COc1ccccc1S(=O)(=O)N(C)C[C@@H]1Oc2cc(C#CCC3CCCC3)ccc2S(=O)(=O)N([C@H](C)CO)C[C@@H]1C	0	.	0	-45	.	.	.	.
CCN(CC)C(=O)c1sc(NC(=S)Nc2ccc(Br)cn2)c(C(=O)OC)c1C	.	.	0	.	.	.	.	.
C[C@H](CO)N1C[C@H](C)[C@H](CN(C)C(=O)Nc2cccc(F)c2)Oc2cc(/C=C/c3ccccc3)ccc2S1(=O)=O	-1	124*	2	-76	105*	111*	39*	37*
COc1ccc2c3c(n(C)c2c1)[C@H](CO)N(Cc1ccc(Cl)cc1)CC31CN(CC2CC2)C1	-1	.	.	-58	.	.	.	.
Cc1cccc(S(=O)(=O)N2CCCCN3[C@H](CO)[C@H](c4ccc(C#CC(C)C)cc4)[C@@H]3C2)c1	-1	97*	.	-35	98*	100*	37*	105*
N#Cc1c(NC(=O)c2cc(S(=O)(=O)N3CCOCC3)cs2)sc2c1CCCC2	.	.	0	.	.	.	.	.
COc1ccc(S(=O)(=O)N(C)C[C@H]2Oc3cc(C4=CCCC4)ccc3S(=O)(=O)N([C@H](C)CO)C[C@H]2C)cc1	4	122*	0	-38	103*	61	22	57*
O=C(CC1NC2CCCCC2NC1=O)Nc1ccc2c(c1)OCCO2 (stereo not given)	.	.	1	.	.	.	.	.
SMILES	GASC1 inh	T cruzi growth-1	IDH1 R132H inh	Pf Dd2 growth	T cruzi growth-2	T cruzi growth-3	3T3 cytotox	3T3 cytotox 2
COc1ccc(NC(=O)N(C)C[C@@H]2Oc3cc(C#CCC(C)C)ccc3S(=O)(=O)N([C@@H](C)CO)C[C@@H]2C)cc1	-1	99*	0	-50	106*	111*	-11	96*
C[C@H](CO)N1C[C@H](C)[C@@H](CN(C)C(=O)Nc2ccc3c(c2)OCO3)Oc2cc(C#Cc3ccncc3)ccc2S1(=O)=O	1	82	0	-56	.	.	.	.
C[C@H](CO)N1C[C@H](C)[C@H](CN(C)C(=O)Nc2ccc(F)cc2)Oc2c(NC(=O)c3ccc(-c4nccs4)cc3)cccc2C1=O	-1	.	.	.	.	.	.	.
O=C(CC1CC1)N1CC[C@@H]2[C@@H](CO)Nc3ccc(-c4ccc(F)cc4)cc3[C@@H]21	-1	?	.	7	104*	64	18	12
C[C@@H]1CN([C@@H](C)CO)C(=O)c2cc(C3=CCCCC3)cnc2O[C@H]1CN(C)Cc1cccc(F)c1	-3	115*	-1	-15	105*	26	14	105*
CC(C)C#Cc1ccc2c(c1)O[C@@H](CN(C)CC1CCCC1)[C@H](C)CN([C@H](C)CO)S2(=O)=O	-3	92*	0	-47	105*	98*	55*	104*
CC(C)C#Cc1ccc2c(c1)O[C@H](CN(C)C(=O)C1CCC1)[C@@H](C)CN([C@H](C)CO)S2(=O)=O	-1	113*	-5	-27	98*	75	24	28*
CC(C)C#Cc1ccc([C@@H]2[C@@H](CO)N(C(=O)c3ccccn3)[C@H]2C#N)cc1	-5	92	.	-26	.	.	.	.
C[C@@H]1CCCCO[C@H](CN(C)S(=O)(=O)c2ccc(Cl)cc2)[C@H](C)CN([C@@H](C)CO)C(=O)c2cc(NC(=O)Nc3ccc4c(c3)OCO4)ccc2O1	0	100*	.	-85*	105*	113*	-3	11
CC(C)CC#Cc1cnc2c(c1)C(=O)N([C@H](C)CO)C[C@H](C)[C@@H](CN(C)Cc1cccc(F)c1)O2	-2	112*	0	-46	106*	74	7	107*
